From ChEMBL document CHEMBL4354813, “Design, Synthesis, and Pharmacological Evaluation of Potent Positive Allosteric Modulators of the Glucagon-like Peptide-1 Receptor (GLP-1R)” (J Med Chem, 2020)
Active and inactive are the calls of the source. The calls are words filed in the database; no cut-off is given here.

Legend:
[1] = molecular target: T1, Glucagon-like peptide 1 receptor (Homo sapiens, UniProt P43220); test: Activity at human GLP-1R expressed in PSC-HEK293 cells incubated for 30 mins by HTRF cAMP assay; type: functional, cell-based
T1 sequence (P43220 whole entry): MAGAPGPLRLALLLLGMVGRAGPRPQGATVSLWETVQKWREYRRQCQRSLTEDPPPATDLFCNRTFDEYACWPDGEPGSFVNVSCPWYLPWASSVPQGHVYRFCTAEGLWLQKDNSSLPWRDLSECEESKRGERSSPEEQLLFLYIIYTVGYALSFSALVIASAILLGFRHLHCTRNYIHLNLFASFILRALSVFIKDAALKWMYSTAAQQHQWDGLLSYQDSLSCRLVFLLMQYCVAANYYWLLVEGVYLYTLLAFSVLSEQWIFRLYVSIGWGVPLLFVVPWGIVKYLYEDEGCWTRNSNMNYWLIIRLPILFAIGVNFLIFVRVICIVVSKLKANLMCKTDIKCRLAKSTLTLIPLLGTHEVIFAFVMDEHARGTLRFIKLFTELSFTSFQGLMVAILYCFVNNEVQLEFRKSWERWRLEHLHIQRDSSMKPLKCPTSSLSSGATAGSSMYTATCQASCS

[2] = molecular target: Glucagon receptor (Homo sapiens) (UniProt P47871); test: Positive allosteric modulator activity at human GCGR expressed in PSC-HEK293 cells assessed as potentiation of GLP-1(9-36)NH2-induced cAMP accumulation incubated for 30 mins by HTRF cAMP assay relative to control; type: functional, cell-based
Glucagon receptor (Homo sapiens), sequence (P47871 whole entry): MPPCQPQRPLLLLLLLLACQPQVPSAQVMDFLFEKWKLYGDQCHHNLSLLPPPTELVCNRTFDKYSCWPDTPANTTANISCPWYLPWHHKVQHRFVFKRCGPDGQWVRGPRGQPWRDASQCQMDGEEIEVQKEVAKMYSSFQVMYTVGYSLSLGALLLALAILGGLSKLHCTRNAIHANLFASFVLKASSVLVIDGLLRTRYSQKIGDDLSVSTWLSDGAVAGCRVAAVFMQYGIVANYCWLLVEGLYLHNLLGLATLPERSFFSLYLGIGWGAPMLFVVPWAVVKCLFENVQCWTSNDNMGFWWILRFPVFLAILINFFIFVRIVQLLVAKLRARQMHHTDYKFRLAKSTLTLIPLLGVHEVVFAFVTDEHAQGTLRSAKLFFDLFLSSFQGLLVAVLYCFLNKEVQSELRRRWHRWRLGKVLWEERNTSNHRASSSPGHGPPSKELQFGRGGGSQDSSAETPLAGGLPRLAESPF

[3] = molecular target: T2, Glucagon-like peptide 1 receptor (Mus musculus) (UniProt O35659); test: Inhibition of 15 mM glucose-mediated increase in intracellular Ca2+ level in mouse MIN6-c4 cells at 0.12 to 30 uM by FLIPR assay relative to control; type: functional, cell-based
T2 sequence (whole entry): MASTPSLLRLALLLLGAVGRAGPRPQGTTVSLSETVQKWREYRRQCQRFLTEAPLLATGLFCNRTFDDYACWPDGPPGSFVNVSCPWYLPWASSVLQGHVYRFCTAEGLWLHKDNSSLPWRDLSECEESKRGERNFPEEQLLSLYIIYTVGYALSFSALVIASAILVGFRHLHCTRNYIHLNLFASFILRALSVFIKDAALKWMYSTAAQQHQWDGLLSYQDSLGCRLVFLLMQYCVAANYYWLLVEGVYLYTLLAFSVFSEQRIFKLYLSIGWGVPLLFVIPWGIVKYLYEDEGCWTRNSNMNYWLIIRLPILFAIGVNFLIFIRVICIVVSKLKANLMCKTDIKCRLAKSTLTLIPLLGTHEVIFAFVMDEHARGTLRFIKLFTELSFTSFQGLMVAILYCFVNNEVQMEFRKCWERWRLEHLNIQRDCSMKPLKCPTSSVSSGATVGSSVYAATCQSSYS

[4] = molecular target: T1, Glucagon-like peptide 1 receptor; test: Positive allosteric modulator activity at human GLP-1R expressed in PSC-HEK293 cells assessed as potentiation of GLP-1(7-36)NH2-induced cAMP accumulation incubated for 30 mins by HTRF cAMP assay relative to control; type: functional, cell-based
[5] = molecular target: T1, Glucagon-like peptide 1 receptor; test: Positive allosteric modulator activity at human GLP-1R expressed in PSC-HEK293 cells assessed as potentiation of GLP1(9-36)NH2-induced cAMP accumulation by measuring shift in EC50 of endogenous GLP1(9-36)NH2 at 10 uM incubated for 30 mins by HTRF cAMP assay relative to control; type: functional, cell-based
Procedure, shortened: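 Thawed frozen PSC-HEK293 cells stably expressing human GLP-1R, 2000 cells/well in HBSS/20 mM HEPES/0.1% BSA with 2 mM IBMX. Shift format: GLP1(9-36)NH2 dose-response with compound fixed at 10 or 3 µM; 30 min room temperature; cAMP by HTRF (665/620 nm ratio) after 1 h with lysis reagents; 4-parameter logistic fit; EC50 shift factor derived.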

[6] = molecular target: Vasoactive intestinal polypeptide receptor 2 (Homo sapiens) (UniProt P41587); test: Activity at human VIPR expressed in PSC-HEK293 cells incubated for 30 mins by HTRF cAMP assay
Vasoactive intestinal polypeptide receptor 2 (Homo sapiens), sequence (P41587 whole entry, looked up): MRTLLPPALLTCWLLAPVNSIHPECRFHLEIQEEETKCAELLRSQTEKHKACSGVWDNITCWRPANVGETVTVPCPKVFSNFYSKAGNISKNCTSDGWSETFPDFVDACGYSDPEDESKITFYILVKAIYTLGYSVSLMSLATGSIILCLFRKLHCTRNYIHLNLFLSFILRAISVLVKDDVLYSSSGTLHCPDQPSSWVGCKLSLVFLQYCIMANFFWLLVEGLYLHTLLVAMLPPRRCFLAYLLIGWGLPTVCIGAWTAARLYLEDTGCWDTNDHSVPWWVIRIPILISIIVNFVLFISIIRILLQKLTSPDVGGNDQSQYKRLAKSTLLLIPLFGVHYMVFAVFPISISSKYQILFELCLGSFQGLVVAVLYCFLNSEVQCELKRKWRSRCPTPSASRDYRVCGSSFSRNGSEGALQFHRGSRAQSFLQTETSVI

[7] = molecular target: T1, Glucagon-like peptide 1 receptor; test: Positive allosteric modulator activity at human GLP-1R expressed in PSC-HEK293 cells assessed as potentiation of oxyntomodulin-induced cAMP accumulation incubated for 30 mins by HTRF cAMP assay relative to control; type: functional, cell-based
Procedure, shortened: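 Counterscreen in HEK293 cells with recombinant receptor, 2000 cells/well, 2 mM IBMX, 30 min at room temperature. Compound tested with 10 nM oxyntomodulin (GLP-1R cells) or with GLP-1(9-36)NH2 in glucagon-receptor-overexpressing cells. cAMP read by HTRF at 665/620 nm.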

[8] = molecular target: Glucagon receptor (Homo sapiens) (UniProt P47871); test: Activity at human GCGR expressed in PSC-HEK293 cells incubated for 30 mins by HTRF cAMP assay; type: functional, cell-based
HEK293 = test: Effect on cAMP accumulation in parental HEK293 cells incubated for 30 mins by HTRF cAMP assay; type: functional, cell-based; details: Homo sapiens
[9] = molecular target: T2, Glucagon-like peptide 1 receptor (Mus musculus); test: Positive allosteric modulator activity at GLP-1R in mouse MIN6-c4 cells assessed as effect on glucose-mediated increase in intracellular Ca2+ level by FLIPR assay relative to control; type: functional, cell-based
[10] = molecular target: T1, Glucagon-like peptide 1 receptor; test: Positive allosteric modulator activity at human GLP-1R expressed in PSC-HEK293 cells in presence of EC20 level of GLP1(9-36)NH2 incubated for 30 mins by HTRF cAMP assay relative to control; type: functional, cell-based
Procedure, shortened: (§1)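 Thaw-and-use PSC-HEK293 cells stably expressing human GLP-1R, 2000 cells/well in HBSS/20 mM HEPES/0.1% BSA with 2 mM IBMX. Enhancer format: compound dose-response plus fixed EC20 GLP1(9-36)NH2. Shift format: GLP1(9-36)NH2 dose-response plus 10 or 3 μM compound. 30 min at room temperature. HTRF cAMP read after 1 h lysis (665/620 nm). EC50 from a 4-parameter logistic fit.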

[11] = molecular target: T1, Glucagon-like peptide 1 receptor; test: Positive allosteric modulator activity at human GLP-1R expressed in PSC-HEK293 cells in presence of EC20 level of GLP1(9-36)NH2 incubated for 30 mins by HTRF cAMP assay; type: functional, cell-based
Procedure, shortened: as §1, with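 “temperature.” for “temperature. HTRF cAMP read after 1 h lysis (665/620 nm).”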

[12] = molecular target: T1, Glucagon-like peptide 1 receptor; test: Positive allosteric modulator activity at human GLP-1R expressed in PSC-HEK293 cells assessed as potentiation of GLP1(9-36)NH2-induced cAMP accumulation by measuring shift in EC50 of endogenous GLP1(9-36)NH2 at 3 uM incubated for 30 mins by HTRF cAMP assay relative to control; type: functional, cell-based; procedure, shortened: as §1
[13] = molecular target: T1, Glucagon-like peptide 1 receptor; test: Positive allosteric modulator activity at GLP-1R in human 1.1B4 cells in presence of EC20 level of GLP1(9-36)NH2 incubated for 30 mins by HTRF cAMP assay; type: functional, cell-based; details: read-out: EC50
Procedure, shortened: (§2)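 Human pancreatic β-cell line 1.1B4, 20,000 cells/well cultured overnight, washed twice; compound concentration-response with fixed 10 nM GLP1(9-36)NH2, 30 min. cAMP by HTRF 665/620 ratio, normalised to buffer (1x HBSS, 0.1% BSA, 1 mM IBMX; 0%) and GLP-1(7-36)NH2 (100%); 4-parameter logistic fit.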

[14] = molecular target: T1, Glucagon-like peptide 1 receptor; test: Positive allosteric modulator activity at GLP-1R in human 1.1B4 cells in presence of EC20 level of GLP1(9-36)NH2 incubated for 30 mins by HTRF cAMP assay relative to control; type: functional, cell-based; procedure, shortened: as §2

Activity [1] | Activity [2] | inhibition [3] | Activity [4] | Ratio EC50 [5] | Activity [6] | Activity [7] | Activity [8] | fold change (FC) [9] | Emax [10] [%] | EC50 [11] [nM] | Ratio EC50 [12] | EC50 [13] [nM] | Emax [14] [%] | SMILES | Activity (HEK293)
inactive | inactive | inactive | inactive | 8190 | inactive | inactive | inactive | 1.2 | 100 | 5 | 2220 | 130 | 102 | CC(C)(C)OC(=O)n1c2c(c3ccccc31)C[C@H]1C(=O)N3C[C@@H](CC(=O)O)C[C@H]3[C@@H]2N1C(=O)CC1CCC(F)(F)CC1 | inactive
inactive | inactive | Active | inactive | 3140 | inactive | inactive | inactive | 0.9 | 100 | 1.5 | 526 | 40 | 100 | CC(O)CCN1C[C@H]2c3c(c4ccccc4n3C(=O)OC(C)(C)C)C[C@@H](C1=O)N2C(=O)CC1CCC(F)(F)CC1 (stereo not given in full) | inactive
